From ChEMBL document CHEMBL3734694, “Design, synthesis, and anticancer evaluation of long-chain alkoxylated mono-carbonyl analogues of curcumin” (Eur J Med Chem, 2015)
≈ marks a conversion by molar mass, not a printed value. Calls of active or inactive are those of the source. The rule behind the calls is not given here.

Columns and labels:
[1] = Cytotoxicity against human MGC803 cells assessed as inhibition of cell proliferation incubated for 72 hrs by MTS assay; format: functional, cell-based; conditions: MGC-803, 72 h
Procedure, shortened: (§1)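 Cells in RPMI-1640 with 10% heat-inactivated FBS at 37°C, 5% CO2. Seeded at 4000 cells/well in triplicate and attached overnight. Exposed to various concentrations for 72 h. MTS added for a further 4 h; absorbance at 490 nm. IC50 = concentration for 50% growth inhibition, as mean ± SEM of three independent tests.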

[2] = Cytotoxicity against human SGC7901 cells assessed as inhibition of cell proliferation incubated for 72 hrs by MTS assay; format: functional, cell-based; conditions: SGC-7901, 72 h; procedure, shortened: as §1
[3] = Cytotoxicity against human SW620 cells assessed as inhibition of cell proliferation incubated for 72 hrs by MTS assay; format: functional, cell-based; conditions: SW-620, 72 h; procedure, shortened: as §1
CT26 [4] = experiment: Cytotoxicity against mouse CT26 cells assessed as inhibition of cell proliferation incubated for 72 hrs by MTS assay; format: functional, cell-based; conditions: CT26, 72 h; procedure, shortened: as §1
[5] = Cytotoxicity against human GES-1 cells assessed as inhibition of cell proliferation incubated for 72 hrs by MTS assay; format: functional, cell-based; conditions: GES1, 72 h; procedure, shortened: as §1
[6] = Cytotoxicity against human MGC803 cells assessed as inhibition of cell proliferation at 10 uM incubated for 72 hrs by MTS assay; format: functional; conditions: MGC-803, 72 h
Procedure, shortened: (§2)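 Single-concentration MTS screen at 10 μM. Cells in RPMI-1640 with 10% FBS, seeded at 4000 cells/well in triplicate, attached overnight, then exposed for 72 h at 37°C, 5% CO2. MTS for 4 h; absorbance 490 nm. Reported as % inhibition.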

[7] = Cytotoxicity against human SGC7901 cells assessed as inhibition of cell proliferation at 10 uM incubated for 72 hrs by MTS assay; format: functional; conditions: SGC-7901, 72 h; procedure, shortened: as §2
[8] = Cytotoxicity against human SW620 cells assessed as inhibition of cell proliferation at 10 uM incubated for 72 hrs by MTS assay; format: functional; conditions: SW-620, 72 h; procedure, shortened: as §2
CT26 [9] = experiment: Cytotoxicity against mouse CT26 cells at 10 uM assessed as inhibition of cell proliferation incubated for 72 hrs by MTS assay; format: functional; conditions: CT26, 72 h; procedure, shortened: as §2
SGC-7901 [10] = experiment: Induction of apoptosis in human SGC7901 cells assessed as necrotic cells and late apoptotic cells incubated for 30 hrs by PI and Annexin V-FITC-based flow cytometric analysis; format: functional, cell-based
Procedure, shortened: (§3)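 SGC7901 cells grown to 80% confluency in 6-well plates, then treated 30 h with 2.5, 5 or 10 μM. DMSO negative control. Cells washed in ice-cold PBS and stained with FITC-Annexin V and PI in binding buffer. Read by flow cytometry: UR = necrotic/late apoptotic, LR = early apoptotic. Three separate experiments.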

SGC-7901 [11] = experiment: Induction of apoptosis in human SGC7901 at 10 uM incubated for 30 hrs by PI and Annexin V-FITC-based flow cytometric analysis; format: functional; procedure, shortened: as §3
SGC-7901 [12] = experiment: Induction of apoptosis in human SGC7901 cells assessed as decrease in BCL2 expression at 2.5 to 10 uM incubated for 24 hrs by immunoblotting; format: functional, cell-based
Procedure, shortened: (§4)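 SGC7901 cells treated 24 h at 2.5, 5 or 10 μM. Lysed on ice for 30 min; 60 µg protein run on 10% SDS-PAGE and transferred to PVDF. Blocked in 5% milk. Primary antibodies (cleaved PARP, pro-caspase-3, Bcl-2) overnight at 4°C, HRP secondary 1:300 for 1 h at room temperature. ECL detection. Three experiments.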

SGC-7901 [13] = experiment: Induction of apoptosis in human SGC7901 cells assessed as increase in cleaved PARP incubated for 24 hrs by immunoblotting; format: functional, cell-based; procedure, shortened: as §4
SGC-7901 [14] = experiment: Induction of apoptosis in human SGC7901 cells assessed as decrease in procaspase-3 fragments at 2.5 to 10 uM incubated for 24 hrs by immunoblotting; format: functional, cell-based; procedure, shortened: as §4
[15] = Antitumor activity against human SGC7901 cells xenografted in nude mouse at 100 mg/kg, po qd for 23 days; format: functional; conditions: SGC-7901, po, 552 h
Procedure, shortened: (§5)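 SGC7901 xenograft: female nude mice, 8 weeks old, given 10 million cells s.c. At about 40 mm³, randomized to 0.5% CMCNA vehicle or oral daily doses for 23 consecutive days. Calipers every 2 days; volume = π/6 × large diameter × (small diameter)². %ΔT/ΔC determined. Tumours weighed after sacrifice on the final day. Mean ± SEM; Student's t-test.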

SGC-7901 [16] = experiment: Antitumor activity against human SGC7901 cells xenografted in po dosed nude mouse assessed as decrease in tumor weight administered as once daily for 23 days; format: functional, organism-based; procedure, shortened: as §5
Mus musculus [17] = experiment: Toxicity in po dosed nude mouse xenografted with human SGC7901 cells assessed as loss of body weight at 50 and 100 mg/kg, po qd for 23 days; format: organism-based, SGC-7901; conditions: in vivo, 552 h
Procedure, shortened: (§6)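 Female nude mice (8 weeks) bearing s.c. SGC7901 tumours (10 million cells injected) of about 40 mm³. Given 0.5% CMCNA vehicle or 50 or 100 mg/kg/day orally for 23 consecutive days. Observed daily. Body weights monitored for the duration of the study.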

SGC-7901 [18] = experiment: Antitumor activity against human SGC7901 cells xenografted in nude mouse assessed as decrease cell proliferation at 50 and 100 mg/kg, po qd for 23 days by Ki67 staining-based immunohistochemistry; format: functional, organism-based
Procedure, shortened: (§7)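 Female nude mice, eight weeks old, injected s.c. with 10 million SGC7901 cells. At about 40 mm³, randomized to 0.5% CMCNA vehicle or daily oral dosing for 23 consecutive days. Tumour halves fixed in 4% paraformaldehyde. 5 μm sections, citrate antigen retrieval. Primary antibody overnight at 4°C (anti-Ki67 1:50, cleaved caspase-3 1:100), then HRP secondary 1:100 for 2 h at 37°C. DAB stain, hematoxylin counterstain.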

SGC-7901 [19] = experiment: Antitumor activity against human SGC7901 cells xenografted in nude mouse assessed as increase in cleaved caspase-3 at 50 and 100 mg/kg, po qd for 23 days by DAB substrate-chromogen staining-based immunohistochemistry; format: functional, organism-based; procedure, shortened: as §7
Mus musculus [20] = experiment: Toxicity in po dosed nude mouse xenografted with human SGC7901 cells assessed as drug tolerability by measuring clinical parameters at 50 and 100 mg/kg, po qd for 23 days; format: organism-based, SGC-7901; conditions: in vivo, 552 h; procedure, shortened: as §6
[21] = Solubility of compound in water

SMILES | solubility [21] | IC50 [1] | IC50 [2] | IC50 [3] | IC50 (CT26 [4]) | IC50 [5] | inhibition at 10 µM [6] | inhibition at 10 µM [7] | inhibition at 10 µM [8] | inhibition at 10 µM (CT26 [9]) | Activity (SGC-7901 [10]) | Activity (SGC-7901 [12]) | Activity (SGC-7901 [13]) | Activity (SGC-7901 [14]) | further results
COc1ccccc1/C=C/C(=O)/C=C/c1ccc(OCCCN2CCOCC2)c(OC)c1 | 21.2 µg/mL (≈ 48.5 µM) | 2180 nM | 1910 nM | 1220 nM | 2560 nM | 2620 nM | 80.3% | 75.3% | 105% | 104% | Dose-dependent effect | Active | Dose-dependent effect | Active | Activity (SGC-7901 [11]): 50%; inhibition in vivo at 100 mg/kg [15]: 48%; inhibition (SGC-7901 [16]): Dose-dependent effect; Activity (Mus musculus [17]): Non-toxic; Activity (SGC-7901 [18]): Active; Activity (SGC-7901 [19]): Active; Activity (Mus musculus [20]): Non-toxic
COc1cc(/C=C/C(=O)/C=C/c2cccc(OC)c2OC)ccc1OCCCN1CCOCC1 | 114 µg/mL (≈ 243 µM) | 2490 nM | 1840 nM | 1020 nM | 2380 nM | 2770 nM | 77.6% | 73.7% | 82.1% | 88.9% | inactive |  | inactive | Active | 
CCN(CC)CCCOc1ccc(/C=C2\CCC/C(=C\c3ccc(OCCCN(CC)CC)c(OC)c3)C2=O)cc1OC | 21.6 µg/mL (≈ 36.5 µM) | 1720 nM | 1700 nM | 990 nM | 2060 nM | 3450 nM | 80.4% | 78% | 82.6% | 91.9% | Dose-dependent effect | Active | Dose-dependent effect | Active | 

Second part, led by results:

solubility [21] | SMILES | IC50 [1] | IC50 [2] | IC50 [3] | IC50 (CT26 [4]) | IC50 [5] | inhibition at 10 µM [6] | inhibition at 10 µM [7] | inhibition at 10 µM [8] | inhibition at 10 µM (CT26 [9]) | Activity (SGC-7901 [10]) | Activity (SGC-7901 [12]) | Activity (SGC-7901 [13]) | Activity (SGC-7901 [14]) | further results
3.63 µg/mL (≈ 6.38 µM) | COc1cc(/C=C2\CC/C(=C\c3ccc(OCCCn4ccnc4)c(OC)c3)C2=O)ccc1OCCCn1ccnc1 | 2460 nM | 890 nM | 950 nM | 360 nM | 7090 nM | 16.3% | 76.8% | 93.5% | 101% |  |  |  |  | 
4.11 µg/mL (≈ 6.82 µM) | COc1cc(/C=C2\CC/C(=C\c3ccc(OCCCN4CCCCC4)c(OC)c3)C2=O)ccc1OCCCN1CCCCC1 | 680 nM | 440 nM | 390 nM | 180 nM | 670 nM | 86.6% | 84.2% | 83.8% | 91.9% |  |  |  |  | 
